The values below come from ChEMBL document CHEMBL3621200, “Toward the discovery of dual HCMV-VZV inhibitors: Synthesis, structure activity relationship analysis, and cytotoxicity studies of long chained 2-uracil-3-yl-N-(4-phenoxyphenyl)acetamides” (Bioorg Med Chem, 2015).

For orientation: CC50 means the concentration that lowers cell viability or growth by half. Broadly, the EC50 is the concentration at which the effect is half-maximal.

Structures are written as SMILES. Activity calls are given as the source filed them. The rule behind the calls is not given here.

The first data set has as its system Coxsackievirus B4. Briefly: Antiviral activity against Human coxsackievirus B4. The data set is classed as functional, organism-based.
Conditions: not given
Turning to `O=C(Cn1c(=O)ccn(CCCCCOc2ccc(-c3ccccc3)cc2)c1=O)Nc1ccc(Oc2ccccc2)cc1`, the inhibition entry was “inactive”.
The same measure, in the same setting: with `O=C(Cn1c(=O)ccn(CCCCCOc2ccc(Br)cc2)c1=O)Nc1ccc(C(=O)c2ccccc2)cc1` the entry was “inactive”.

The next data set relates to Punta Toro virus. In words: Antiviral activity against Punta Toro virus. It is filed as functional, organism-based.
Conditions: not given
Turning to `O=C(Cn1c(=O)ccn(CCCCCOc2ccc(-c3ccccc3)cc2)c1=O)Nc1ccc(Oc2ccccc2)cc1`, the inhibition result is “inactive”.
Still for that read-out and setting: with `O=C(Cn1c(=O)ccn(CCCCCOc2ccc(Br)cc2)c1=O)Nc1ccc(C(=O)c2ccccc2)cc1` the entry was “inactive”.

A further data set relates to HEL. Briefly: Cytotoxicity against human cytomegalovirus infected HEL cells assessed as cell growth inhibition incubated for 3 days by coulter counter method. It is filed as cell-based. Conditions: 72 h. An outline of the steps: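 HEL cells were seeded at 5 × 10^3 cells/well and left to adhere and proliferate for 24 h, then compound-containing medium was added. After 3 days at 37 °C, cells were counted with a Coulter counter.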
Take `O=C(Cn1c(=O)ccn(CCCCCOc2ccc(-c3ccccc3)cc2)c1=O)Nc1ccc(Oc2ccccc2)cc1`: the CC50 is 2800 nM.
The same measure, in the same setting: with `O=C(Cn1c(=O)ccn(CCCCCOc2ccc(Br)cc2)c1=O)Nc1ccc(C(=O)c2ccccc2)cc1` the figure was 5800 nM.

A further data set has as its system Sindbis virus. Briefly: Antiviral activity against Sindbis virus. It is filed as functional, organism-based.
Conditions: not given
With `O=C(Cn1c(=O)ccn(CCCCCOc2ccc(-c3ccccc3)cc2)c1=O)Nc1ccc(Oc2ccccc2)cc1`, the inhibition entry was “inactive”.
Take `O=C(Cn1c(=O)ccn(CCCCCOc2ccc(Br)cc2)c1=O)Nc1ccc(C(=O)c2ccccc2)cc1`: the inhibition result is “inactive”.

Tested on in a further data set: not listed separately
Briefly: Cytotoxicity against human cytomegalovirus infected HEL cells assessed as alteration of cell morphology incubated for 3 days by microscopy. Conditions: HEL cells infected with human cytomegalovirus. It is filed as cell-based. An outline of the steps:
(§1)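 Cytotoxicity was given as the minimum cytotoxic concentration (MCC): the compound concentration causing a microscopically detectable change in HEL cell morphology.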
With `O=C(Cn1c(=O)ccn(CCCCCOc2ccc(-c3ccccc3)cc2)c1=O)Nc1ccc(Oc2ccccc2)cc1`, the MCC at 72 h came out at 20 µM.
With `O=C(Cn1c(=O)ccn(CCCCCOc2ccc(Br)cc2)c1=O)Nc1ccc(C(=O)c2ccccc2)cc1`, the MCC at 72 h was no less than 20 µM.

The subject of a further data set is Influenza B virus. In words: Antiviral activity against Influenza B virus.
Conditions: not given
It is filed as functional, organism-based. Put shortly:
(§2)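 Confluent cell monolayers (HEL, Vero, HeLa or MDCK) in 96-well plates were infected with 100 CCID50 of virus in the presence of varying compound concentrations. Cytopathicity was scored once it reached completion in untreated infected controls.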
With `O=C(Cn1c(=O)ccn(CCCCCOc2ccc(-c3ccccc3)cc2)c1=O)Nc1ccc(Oc2ccccc2)cc1`, the inhibition result was “inactive”.
Regarding `O=C(Cn1c(=O)ccn(CCCCCOc2ccc(Br)cc2)c1=O)Nc1ccc(C(=O)c2ccccc2)cc1`, the inhibition result is “inactive”.

For the next data set, the system named is Feline coronavirus. In words: Antiviral activity against Feline coronavirus. It is filed as functional, organism-based.
Conditions: not given
Consider `O=C(Cn1c(=O)ccn(CCCCCOc2ccc(-c3ccccc3)cc2)c1=O)Nc1ccc(Oc2ccccc2)cc1`, for which the inhibition entry is “inactive”.
The same measure, in the same setting: with `O=C(Cn1c(=O)ccn(CCCCCOc2ccc(Br)cc2)c1=O)Nc1ccc(C(=O)c2ccccc2)cc1` the entry was “inactive”.

The next data set has as its system Human respirovirus 3. Briefly: Antiviral activity against Parainfluenza 3 virus. The data set is classed as functional, organism-based.
Conditions: not given
With `O=C(Cn1c(=O)ccn(CCCCCOc2ccc(-c3ccccc3)cc2)c1=O)Nc1ccc(Oc2ccccc2)cc1`, the inhibition entry was “inactive”.
On the same count and under the same terms, to `O=C(Cn1c(=O)ccn(CCCCCOc2ccc(Br)cc2)c1=O)Nc1ccc(C(=O)c2ccccc2)cc1` belongs “inactive”.

In the next data set the test system is Vesicular stomatitis virus. In words: Antiviral activity against Vesicular stomatitis virus. The data set is classed as functional, organism-based.
Conditions: not given
Put shortly: as §2
Consider `O=C(Cn1c(=O)ccn(CCCCCOc2ccc(-c3ccccc3)cc2)c1=O)Nc1ccc(Oc2ccccc2)cc1`, for which the inhibition entry was “inactive”.
Same read-out and setting: to `O=C(Cn1c(=O)ccn(CCCCCOc2ccc(Br)cc2)c1=O)Nc1ccc(C(=O)c2ccccc2)cc1` belongs “inactive”.

Tested on in another data set: not listed separately
In words: Cytotoxicity against Varicella zoster virus infected HEL cells assessed as alteration of cell morphology incubated for 3 days by microscopy. It is filed as cell-based. As to conditions: human, HEL cells infected with Varicella zoster virus. Put shortly: as §1
With `O=C(Cn1c(=O)ccn(CCCCCOc2ccc(-c3ccccc3)cc2)c1=O)Nc1ccc(Oc2ccccc2)cc1`, the MCC at 72 h is 100 µM.
Same read-out and setting: with `O=C(Cn1c(=O)ccn(CCCCCOc2ccc(Br)cc2)c1=O)Nc1ccc(C(=O)c2ccccc2)cc1` the figure was greater than 100 µM.

Another data set relates to Mammalian orthoreovirus 1. Briefly: Antiviral activity against Reovirus 1. It is filed as functional.
Conditions: not given
With `O=C(Cn1c(=O)ccn(CCCCCOc2ccc(-c3ccccc3)cc2)c1=O)Nc1ccc(Oc2ccccc2)cc1`, the inhibition result was “inactive”.
For `O=C(Cn1c(=O)ccn(CCCCCOc2ccc(Br)cc2)c1=O)Nc1ccc(C(=O)c2ccccc2)cc1`, the inhibition entry is “inactive”.

A further data set has as its system Human herpesvirus 2 strain G. In words: Antiviral activity against HSV2 G Lyons. The data set is classed as functional, organism-based.
Conditions: not given
For `O=C(Cn1c(=O)ccn(CCCCCOc2ccc(-c3ccccc3)cc2)c1=O)Nc1ccc(Oc2ccccc2)cc1`, the inhibition result is “inactive”.
Same read-out and setting: to `O=C(Cn1c(=O)ccn(CCCCCOc2ccc(Br)cc2)c1=O)Nc1ccc(C(=O)c2ccccc2)cc1` belongs “inactive”.

The next data set relates to Human alphaherpesvirus 2. Briefly: Antiviral activity against HSV2 Lyons. It is filed as functional, organism-based.
Conditions: not given
Put shortly: (§3)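 Confluent cell monolayers in 96-well plates were inoculated with 100 CCID50 of virus together with varying compound concentrations. Cytopathicity was scored once it reached completion in untreated infected controls.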
Regarding `O=C(Cn1c(=O)ccn(CCCCCOc2ccc(-c3ccccc3)cc2)c1=O)Nc1ccc(Oc2ccccc2)cc1`, the inhibition entry is “inactive”.
As for `O=C(Cn1c(=O)ccn(CCCCCOc2ccc(Br)cc2)c1=O)Nc1ccc(C(=O)c2ccccc2)cc1`, the inhibition result was “inactive”.

A further data set has as its system Human immunodeficiency virus 1. In words: Antiviral activity against HIV1 3B infected in human CEM cells assessed as reduction in virus- induced cytopathicity incubated for 4 to 5 days by microscopy based virus syncytium formation assay. The data set is classed as functional, organism-based. Conditions: CCRF-CEM. Put shortly: (§4)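 CEM cells at ~3 × 10^5 cells/mL, infected with 100 CCID50 of HIV per mL in the presence of compound dilutions. Incubated 4–5 days at 37 °C in humidified CO2. Syncytium (giant cell) formation scored by microscopy.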
Turning to `O=C(Cn1c(=O)ccn(CCCCCOc2ccc(-c3ccccc3)cc2)c1=O)Nc1ccc(Oc2ccccc2)cc1`, the inhibition result is “inactive”.
On the same count and under the same terms, with `O=C(Cn1c(=O)ccn(CCCCCOc2ccc(Br)cc2)c1=O)Nc1ccc(C(=O)c2ccccc2)cc1` the entry was “inactive”.

The next data set deals with Human betaherpesvirus 5. In words: Antiviral activity against human cytomegalovirus AD169 infected in HEL cells assessed as reduction in viral plaque formation. Conditions: Human betaherpesvirus 5, AD169, HEL. It is filed as functional, organism-based. Put shortly: (§5)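 Confluent HEL fibroblasts were infected with 100 PFU of HCMV in the presence of varying compound concentrations. Plaques were counted once plaque formation was complete in untreated infected controls.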
Regarding `O=C(Cn1c(=O)ccn(CCCCCOc2ccc(-c3ccccc3)cc2)c1=O)Nc1ccc(Oc2ccccc2)cc1`, the EC50 was determined as 510 nM.
For the compound `O=C(Cn1c(=O)ccn(CCCCCOc2ccc(Br)cc2)c1=O)Nc1ccc(C(=O)c2ccccc2)cc1`, the EC50 worked out at 1790 nM.

Another data set has as its system Human immunodeficiency virus 2. In words: Antiviral activity against HIV2 ROD infected in human CEM cells assessed as reduction in virus- induced cytopathicity incubated for 4 to 5 days by microscopy based virus syncytium formation assay. It is filed as functional, organism-based. Conditions: ISOLATE ROD, CCRF-CEM. Put shortly: as §4
For `O=C(Cn1c(=O)ccn(CCCCCOc2ccc(-c3ccccc3)cc2)c1=O)Nc1ccc(Oc2ccccc2)cc1`, the inhibition entry was “inactive”.
The same measure, in the same setting: with `O=C(Cn1c(=O)ccn(CCCCCOc2ccc(Br)cc2)c1=O)Nc1ccc(C(=O)c2ccccc2)cc1` the entry was “inactive”.

In another data set the test system is Human alphaherpesvirus 1. In words: Antiviral activity against HSV1 KOS. It is filed as functional, organism-based.
Conditions: not given
An outline of the steps: as §3
Consider `O=C(Cn1c(=O)ccn(CCCCCOc2ccc(-c3ccccc3)cc2)c1=O)Nc1ccc(Oc2ccccc2)cc1`, for which the inhibition entry is “inactive”.
For the compound `O=C(Cn1c(=O)ccn(CCCCCOc2ccc(Br)cc2)c1=O)Nc1ccc(C(=O)c2ccccc2)cc1`, the inhibition result is “inactive”.

A further data set deals with Human betaherpesvirus 5. In words: Antiviral activity against human cytomegalovirus Davis infected in HEL cells assessed as reduction in viral plaque formation. The data set is classed as functional, organism-based. As to conditions: Human betaherpesvirus 5, Davis. An outline of the steps: as §5
As for `O=C(Cn1c(=O)ccn(CCCCCOc2ccc(-c3ccccc3)cc2)c1=O)Nc1ccc(Oc2ccccc2)cc1`, the EC50 was determined as 1040 nM.
Still for that read-out and setting: to `O=C(Cn1c(=O)ccn(CCCCCOc2ccc(Br)cc2)c1=O)Nc1ccc(C(=O)c2ccccc2)cc1` belongs 1640 nM.

In another data set the test system is Vaccinia virus. Briefly: Antiviral activity against Vaccinia virus Lederle. It is filed as functional, organism-based. Conditions: Orthopoxvirus vaccinia. Put shortly: as §2
With `O=C(Cn1c(=O)ccn(CCCCCOc2ccc(-c3ccccc3)cc2)c1=O)Nc1ccc(Oc2ccccc2)cc1`, the inhibition entry was “inactive”.
On to `O=C(Cn1c(=O)ccn(CCCCCOc2ccc(Br)cc2)c1=O)Nc1ccc(C(=O)c2ccccc2)cc1`, for which the inhibition result was “inactive”.

The next data set has as its system Influenza A virus. Briefly: Antiviral activity against Influenza A virus H1N1. The data set is classed as functional, organism-based.
Conditions: not given
An outline of the steps: as §2
As for `O=C(Cn1c(=O)ccn(CCCCCOc2ccc(-c3ccccc3)cc2)c1=O)Nc1ccc(Oc2ccccc2)cc1`, the inhibition entry was “inactive”.
As for `O=C(Cn1c(=O)ccn(CCCCCOc2ccc(Br)cc2)c1=O)Nc1ccc(C(=O)c2ccccc2)cc1`, the inhibition result is “inactive”.

The next data set relates to Influenza A virus H3N2. Briefly: Antiviral activity against Influenza A virus H3N2.
Conditions: not given
It is filed as functional, organism-based. Put shortly: as §2
Regarding `O=C(Cn1c(=O)ccn(CCCCCOc2ccc(-c3ccccc3)cc2)c1=O)Nc1ccc(Oc2ccccc2)cc1`, the inhibition result was “inactive”.
The same measure, in the same setting: with `O=C(Cn1c(=O)ccn(CCCCCOc2ccc(Br)cc2)c1=O)Nc1ccc(C(=O)c2ccccc2)cc1` the entry was “inactive”.
